Consider 2 compounds from paper PMC12011195 (ACS chemical biology, 2024).

Assay [1] concerns FXN mRNA in GM15850 cells. Description: Co-treatment of SynGRs with BET-binding ligands, FXN mRNA in GM15850 cells. The assay is classed as cell-based, human. Conditions: SynGR1 1 h, then ligand 0.5 μM for 23 h. The method, boiled down:
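Patient-derived GM15850 lymphoblasts in RPMI with 15% FBS; compounds dissolved in DMSO. Test compound (1 mM stock, increasing concentrations) added for 1 h, then pan-BET, BD1- or BD2-selective BET ligand at 0.5 μM for 23 h. RNA purified with DNase treatment; cDNA from 400 ng RNA; SYBR qPCR on 100 ng cDNA with FXN and TBP primers; normalised to 0.1% DMSO control.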

Assay [2] concerns FXN expression in patient-derived cells. Particulars: wide array of patient-derived cells; cited from earlier work.

On to `COCc1nc2cnc3cc(-c4c(C)noc4C)c(OC[C@H]4CCNC4)cc3c2n1[C@H](C)c1ccccc1` [GSK778], for which the “effect of co-treatment with BET ligand on FXN expression activity of SynGR1” value in assay [1] is reported as “further stimulated the activity”.

Take `Cc1sc2c(c1C)C(c1ccc(Cl)cc1)=N[C@@H](CC(=O)NCCOCCOCCOCCOCCOCCOCCC(=O)NCCCN(C)CCCNC(=O)CCNC(=O)c1nc(NC(=O)CCNC(=O)c3cc(NC(=O)c4nc(NC(=O)CCNC(=O)c5cc(NC(=O)c6nccn6C)cn5C)cn4C)cn3C)cn1C)c1nnc(C)n1-2` [SynGR1]: the FXN protein levels entry in assay [2] is on record as “restoring FXN protein levels”.
